Measured values reported in ChEMBL document CHEMBL4028856, “Discovery of Small Molecules Targeting the Synergy of Cardiac Transcription Factors GATA4 and NKX2-5” (J Med Chem, 2017).
Activity calls are given as the source filed them. No cut-off for these calls is given here.

Experiments:
[1] = target: Homeobox protein Nkx-2.5 (Mus musculus) (UniProt P42582); assay: Inhibition of binding of mouse NKX2-5 to [32P]-double stranded oligonucleotide expressed in African green monkey COS-1 cells at 50 uM preincubated for 10 mins followed by [32P]-double stranded oligonucleotide addition measured after 20 mins by EMSA method; format: cell-based
Procedure, shortened: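 Nuclear extracts from COS-1 cells transfected with pMT2-GATA4 or pMT2-NKX2-5 (harvested 48 h) preincubated 10 min with 50 μM compound, then 20 min with 32P-labeled GATA4- or NKX2-5-site probe; native 5% PAGE, phosphorimager quantitation; antibody supershift controls; mean ± SD, n = 3–5.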

[2] = target: Mitogen-activated protein kinase 1 (Homo sapiens) (UniProt P28482); assay: Inhibition of human ERK2 at 30 uM
Procedure, shortened: (§1)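 48-kinase profiling panel; compounds tested at 30 μM in duplicate.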

[3] = target: Transcription factor GATA-4 (Mus musculus) (UniProt Q08369); assay: Inhibition of mouse GATA4-driven transactivation of luciferase reporter construct containing BNP minimal promoter with tandem GATA-site on -90 bp expressed in African green monkey COS-1 cells after 30 hrs by luminometer; format: cell-based
Procedure, shortened: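 COS-1 cells co-transfected with firefly luciferase driven by BNP minimal or −90 bp BNP promoter, Renilla pRL-TKd238, and pMT2-GATA4 or empty pMT2. Compounds added 6 h post-transfection in 0.1% DMSO, refreshed with medium at 24 h; lysis at 30 h; dual-luciferase, firefly/Renilla normalized to vehicle; triplicate wells.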

[4] = Induction of aggregation of compound at 3 to 30 uM by nephalometric method
[5] = target: Hydroxycarboxylic acid receptor 2 (Homo sapiens) (UniProt Q8TDS4); assay: Antagonist activity at human GPR109A expressed in rat Chem-4 cells assessed as inhibition of calcium flux at 10 uM by fluorescence assay; format: functional, cell-based
Procedure, shortened: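 GPCR profiling panel of cell-based functional assays covering 165 GPCRs; agonist mode tested at 12.5 μM and antagonist mode at 10 μM, in duplicate.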

[6] = target: T1, GATA4/NKX2-5 (Mus musculus) (UniProt Q08369+P42582); assay: Inhibition of mouse GATA4/FLAG-tagged NKX2-5 interaction expressed in African green monkey COS-1 cells at 100 uM by coimmunoprecipitation method; format: cell-based
Procedure, shortened: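 FLAG-NKX2-5 and GATA4 lysates from COS-1 cells incubated overnight at 4 °C with anti-FLAG agarose in Tris/NaCl/Triton lysis buffer with protease/phosphatase inhibitors; beads washed thrice, eluted by boiling, SDS-PAGE, immunoblotted for GATA4 and NKX2-5, ECL detection.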

[7] = target: T2, GATA4/NKX2-5 (Rattus norvegicus) (UniProt P46152+O35767); assay: Inhibition of GATA4/NKX2-5 interaction in neonatal rat ventricular cardiomyocytes assessed as decrease in endothelin-1 induced mRNA level of BNP at 10 uM preincubated for 1 hr followed by endothelin-1 addition measured after 23 hrs by real-time PCR analysis
Procedure, shortened: (§2)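 Neonatal rat ventricular myocytes (2–4-day-old Sprague-Dawley or Wistar), preplated, seeded on 6-well plates, moved to complete serum-free medium next day and cultured 24 h. Compounds (10–100 μM) added 1 h before 100 nM endothelin-1 or none; ANP and BNP mRNA quantified by RT-PCR at 24 h, normalized to 18S RNA, relative to vehicle; mean ± SD, n = 3–6.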

[8] = Induction of apoptosis in endothelin-1 induced neonatal rat ventricular cardiomyocytes at 50 uM measured after 24 hrs by TUNEL assay; format: cell-based; conditions: cardiac muscle cell
Procedure, shortened: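 Neonatal rat cardiomyocytes on 8-well chamber slides treated 24 h at 50 μM; apoptotic cells detected by TUNEL with peroxidase in situ kit.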

[9] = species on record: Homo sapiens; assay: Inhibition of human PKA at 30 uM; procedure, shortened: as §1
[10] = target: GATA4/NKX2-5 (Mus musculus, UniProt P42582+Q08369); assay: (§3) Inhibition of mouse GATA4/NKX2-5 transcriptional synergy expressed in African green monkey COS-1 cells measured after 30 hrs by dual luciferase reporter gene assay; format: cell-based
Procedure, shortened: (§4)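 COS-1 cells co-transfected (Fugene 6, DNA:reagent 1:3) with p3xNKE-luc, Renilla pRL-TKd238 control, and pMT2-GATA4, pMT2-NKX2-5, both, or empty pMT2; DNA balanced with pMT2. Compounds added 6 h post-transfection in 0.1% DMSO, medium renewed at 24 h, lysis at 30 h. Dual-luciferase read-out, firefly/Renilla normalized to vehicle; duplicate wells.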

[11] = target: T1, GATA4/NKX2-5 (Mus musculus); assay: as §3; format: cell-based; procedure, shortened: as §4
[12] = Drug metabolism in embryoid body differentiation medium assessed as formation of N-[4-(Ethylamino)phenyl]-5-methyl-3-phenylisoxazole-4-carboxamide at 3 to 5 uM measured after 10 days by HPLC/MS method; format: physicochemical; conditions: 240 h
Procedure, shortened: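 Mouse embryonic stem cells exposed 5 and 10 days to 3 or 5 μM, with DMSO and EB differentiation medium blanks. Medium extracted with chloroform; cells pelleted, saline-washed twice, sonicated in chloroform. UPLC-ESI(+)-QTOF/MS, BEH C18, 0.1% formic acid water/acetonitrile gradient 7–80% B over 5 min, 0.6 mL/min, 40 °C.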

[13] = target: Vascular endothelial growth factor receptor 2 (Homo sapiens) (UniProt P35968); assay: Inhibition of human VEGFR2 at 30 uM; procedure, shortened: as §1
[14] = target: T2, GATA4/NKX2-5 (Rattus norvegicus); assay: Inhibition of GATA4/NKX2-5 interaction in neonatal rat ventricular cardiomyocytes assessed as decrease in basal mRNA level of ANP at 10 uM after 24 hrs by real-time PCR analysis; procedure, shortened: as §2

Chain of Hydroxycarboxylic acid receptor 2 (Homo sapiens) (Q8TDS4 whole entry): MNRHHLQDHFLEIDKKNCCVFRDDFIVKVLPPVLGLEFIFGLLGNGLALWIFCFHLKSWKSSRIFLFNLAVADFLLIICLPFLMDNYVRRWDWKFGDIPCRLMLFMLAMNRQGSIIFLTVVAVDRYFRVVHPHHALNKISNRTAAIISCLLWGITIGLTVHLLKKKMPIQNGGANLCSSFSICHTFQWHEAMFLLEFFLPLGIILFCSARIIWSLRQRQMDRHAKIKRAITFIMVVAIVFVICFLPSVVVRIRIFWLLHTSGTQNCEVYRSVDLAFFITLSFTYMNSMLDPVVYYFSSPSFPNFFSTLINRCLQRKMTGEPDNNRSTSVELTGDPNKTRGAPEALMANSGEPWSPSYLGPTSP
Chain of Vascular endothelial growth factor receptor 2 (Homo sapiens) (P35968 whole entry): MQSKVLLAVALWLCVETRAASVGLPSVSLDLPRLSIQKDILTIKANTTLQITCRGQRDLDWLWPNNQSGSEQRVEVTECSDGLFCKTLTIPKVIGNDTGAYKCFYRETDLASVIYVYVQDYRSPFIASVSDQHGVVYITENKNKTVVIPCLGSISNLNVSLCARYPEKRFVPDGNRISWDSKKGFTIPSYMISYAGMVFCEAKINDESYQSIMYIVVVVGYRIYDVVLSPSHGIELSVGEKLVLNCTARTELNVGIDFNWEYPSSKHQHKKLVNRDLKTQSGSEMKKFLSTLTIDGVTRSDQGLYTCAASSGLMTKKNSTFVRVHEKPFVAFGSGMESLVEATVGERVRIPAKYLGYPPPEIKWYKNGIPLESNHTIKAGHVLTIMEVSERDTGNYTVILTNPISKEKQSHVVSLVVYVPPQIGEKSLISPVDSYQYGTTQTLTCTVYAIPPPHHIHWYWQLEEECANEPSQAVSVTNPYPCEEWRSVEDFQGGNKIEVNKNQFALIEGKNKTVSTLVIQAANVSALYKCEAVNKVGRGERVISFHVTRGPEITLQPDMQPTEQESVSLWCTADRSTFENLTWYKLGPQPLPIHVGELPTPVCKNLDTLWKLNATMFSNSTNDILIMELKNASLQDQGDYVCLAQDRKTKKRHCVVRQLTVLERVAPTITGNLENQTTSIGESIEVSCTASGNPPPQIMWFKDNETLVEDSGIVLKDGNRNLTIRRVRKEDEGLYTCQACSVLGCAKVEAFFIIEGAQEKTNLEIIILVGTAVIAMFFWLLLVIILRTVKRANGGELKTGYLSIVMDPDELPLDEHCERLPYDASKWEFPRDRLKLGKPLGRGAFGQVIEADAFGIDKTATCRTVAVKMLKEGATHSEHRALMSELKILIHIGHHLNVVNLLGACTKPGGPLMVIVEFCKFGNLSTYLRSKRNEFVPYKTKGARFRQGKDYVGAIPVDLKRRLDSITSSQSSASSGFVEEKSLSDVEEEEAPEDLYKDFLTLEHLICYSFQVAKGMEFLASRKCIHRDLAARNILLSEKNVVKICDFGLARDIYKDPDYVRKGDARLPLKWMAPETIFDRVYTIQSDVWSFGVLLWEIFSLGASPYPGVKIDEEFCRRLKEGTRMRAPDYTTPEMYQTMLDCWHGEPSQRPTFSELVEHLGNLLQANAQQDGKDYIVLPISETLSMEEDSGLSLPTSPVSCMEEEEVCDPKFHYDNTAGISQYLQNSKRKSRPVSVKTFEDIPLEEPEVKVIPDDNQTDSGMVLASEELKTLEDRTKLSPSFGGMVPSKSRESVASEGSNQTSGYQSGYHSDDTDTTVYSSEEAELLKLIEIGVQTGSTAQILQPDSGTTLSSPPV
Chain of Transcription factor GATA-4 (Mus musculus) (Q08369 whole entry): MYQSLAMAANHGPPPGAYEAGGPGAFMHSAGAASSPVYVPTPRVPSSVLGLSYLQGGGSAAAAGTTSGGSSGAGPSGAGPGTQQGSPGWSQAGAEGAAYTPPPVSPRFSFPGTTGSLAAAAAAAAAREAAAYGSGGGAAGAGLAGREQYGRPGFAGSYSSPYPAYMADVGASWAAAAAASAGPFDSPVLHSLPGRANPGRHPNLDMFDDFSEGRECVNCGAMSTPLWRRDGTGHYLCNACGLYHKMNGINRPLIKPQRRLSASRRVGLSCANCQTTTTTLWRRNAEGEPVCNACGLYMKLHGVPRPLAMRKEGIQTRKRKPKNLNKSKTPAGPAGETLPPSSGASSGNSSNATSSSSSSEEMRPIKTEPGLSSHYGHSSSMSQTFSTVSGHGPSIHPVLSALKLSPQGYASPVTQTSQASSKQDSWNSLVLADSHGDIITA
Chain of GATA4/NKX2-5 (Q08369 whole entry): as above
Chain of GATA4/NKX2-5 (P42582 whole entry): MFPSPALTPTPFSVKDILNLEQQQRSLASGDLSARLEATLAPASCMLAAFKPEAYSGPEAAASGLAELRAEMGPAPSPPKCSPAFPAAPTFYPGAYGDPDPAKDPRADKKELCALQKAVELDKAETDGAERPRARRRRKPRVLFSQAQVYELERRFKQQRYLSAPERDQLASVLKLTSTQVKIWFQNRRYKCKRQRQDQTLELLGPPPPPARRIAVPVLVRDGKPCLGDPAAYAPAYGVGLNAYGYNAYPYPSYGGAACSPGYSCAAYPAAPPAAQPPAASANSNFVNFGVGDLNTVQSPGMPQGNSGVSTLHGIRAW
Chain of Mitogen-activated protein kinase 1 (Homo sapiens) (P28482 whole entry): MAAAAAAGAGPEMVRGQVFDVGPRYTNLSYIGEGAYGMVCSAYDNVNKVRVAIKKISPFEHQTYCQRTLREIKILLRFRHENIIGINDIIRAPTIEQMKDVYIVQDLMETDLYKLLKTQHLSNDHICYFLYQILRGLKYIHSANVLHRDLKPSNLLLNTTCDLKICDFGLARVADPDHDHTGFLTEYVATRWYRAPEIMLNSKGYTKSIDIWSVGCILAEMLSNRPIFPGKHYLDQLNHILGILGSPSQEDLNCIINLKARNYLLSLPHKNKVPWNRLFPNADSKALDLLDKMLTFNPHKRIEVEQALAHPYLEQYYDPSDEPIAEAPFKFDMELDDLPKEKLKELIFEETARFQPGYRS
Chain of Homeobox protein Nkx-2.5 (Mus musculus) (P42582 whole entry): as the sequence (P42582 whole entry) above

- inhibition [1]: inactive
- inhibition [2]: inactive
- inhibition [3]: Active
- inhibition [5]: 58.5%
- inhibition [6]: Active
- inhibition [7]: 68%
- inhibition [9]: inactive
- IC50 [10]: 3 µM
- inhibition [11]: Dose-dependent effect
- Drug metabolism [12]: Metabolite_Detected
- inhibition [13]: 64%
- inhibition [14]: 81%
SMILES: CCN(CC)c1ccc(NC(=O)c2c(-c3ccccc3)noc2C)cc1
- Activity [4]: inactive
- Activity [8]: Non-Toxic
